Test results as given in ChEMBL document CHEMBL1130141, “Mapping the peripheral benzodiazepine receptor binding site by conformationally restrained derivatives of 1-(2-chlorophenyl)-N-methyl-N-(1-methylpropyl)-3- isoquinolinecarboxamide (PK11195)” (J Med Chem, 1997).
Active and inactive are the calls of the source. The calls are words filed in the database; no cut-off is given here.

Tests used:
Translocator protein [1] = molecular target: T1, Translocator protein (Rattus norvegicus, UniProt P16257); assay: In vitro binding affinity (pIC50) was tested against peripheral benzodiazepine receptor (PBR) in rat.
Translocator protein [2] = molecular target: T1, Translocator protein; assay: In vitro displacement of [3H]PK11195 from the peripheral benzodiazepine receptor (PBR) in rat cortex
[3] = molecular target: Translocator protein (Rattus norvegicus) (UniProt P16257); assay: In vitro binding affinity (pIC50) for peripheral benzodiazepine receptor (PBR) in rat (inactive)
Procedure, shortened: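 Male CD rat cerebral cortex, stored at -80°C, homogenized in ice-cold 50 mM PBS pH 7.4 with 100 mM NaCl and washed by centrifugation. Membranes used at 2.3 mg tissue per sample with 1 nM [3H]PK11195 for 120 min at 4°C, then filtered on GF/B and counted by scintillation. Nonspecific binding defined with 1 µM PK11195. IC50 from curve fitting of 6 concentrations.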

T1 sequence (P16257 whole entry, looked up): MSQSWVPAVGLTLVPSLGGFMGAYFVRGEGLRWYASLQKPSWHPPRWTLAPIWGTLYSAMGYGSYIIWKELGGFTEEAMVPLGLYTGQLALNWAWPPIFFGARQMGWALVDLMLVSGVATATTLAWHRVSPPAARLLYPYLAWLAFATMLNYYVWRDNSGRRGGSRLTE
Translocator protein (Rattus norvegicus), sequence (P16257 whole entry, looked up): as above

## CCC(C)N1CCCc2c(nc3ccccc3c2-c2ccccc2)C1=O (stereo not given)
Translocator protein [1]
  IC50: 1200 nM
Translocator protein [2]
  IC50: 1200 nM

## CCC(C)N1CCCc2c(nc(-c3ccccc3)c3ccccc23)C1=O (stereo not given)
Translocator protein [1]
  IC50: 794 nM
Translocator protein [2]
  IC50: 780 nM

## Cc1c(C(=O)N(C)Cc2ccccc2)nc2ccccc2c1-c1ccccc1
Translocator protein [1]
  IC50: 2.09 nM
Translocator protein [2]
  IC50: 2.1 nM

## Cc1c(C(=O)NCc2ccccc2)nc2ccccc2c1-c1ccccc1
Translocator protein [1]
  IC50: 1200 nM
Translocator protein [2]
  IC50: 1200 nM

## COc1ccc(N(C)C(=O)c2nc3ccccc3c(-c3ccccc3)c2C)cc1
Translocator protein [1]
  IC50: 8.71 nM
Translocator protein [2]
  IC50: 8.8 nM

## CCC(C)NC(=O)c1nc(-c2ccccc2)c2ccccc2c1C (stereo not given)
Translocator protein [1]
  IC50: 550 nM
Translocator protein [2]
  IC50: 550 nM

## Cc1c(C(=O)N(C)c2ccc(Cl)cc2)nc2ccccc2c1-c1ccccc1
Translocator protein [1]
  IC50: 6.46 nM
Translocator protein [2]
  IC50: 6.4 nM

## CN1CCCc2c(nc3ccccc3c2-c2ccccc2)C1=O
Translocator protein [2]
  IC50: > 10000 nM

## Cc1c(C(=O)N(C)Cc2ccc(Cl)cc2)nc2ccccc2c1-c1ccccc1F
Translocator protein [1]
  IC50: 3.39 nM
Translocator protein [2]
  IC50: 3.4 nM

## CN(Cc1ccccc1)C(=O)c1nc2ccccc2c2c1CCc1ccccc1-2
Translocator protein [1]
  IC50: 8.91 nM
Translocator protein [2]
  IC50: 8.9 nM

## Cc1c(C(=O)N(C)Cc2ccccc2)nc(-c2ccccc2)c2ccccc12
Translocator protein [1]
  IC50: 3.09 nM
Translocator protein [2]
  IC50: 3.1 nM

## Cc1c(C(=O)N(C)Cc2ccc(Cl)cc2)nc2ccccc2c1-c1ccccc1
Translocator protein [1]
  IC50: 9.77 nM
Translocator protein [2]
  IC50: 9.8 nM

## CCC(C)N(C)C(=O)c1nc2ccccc2c(-c2ccccc2)c1C (stereo not given)
Translocator protein [1]
  IC50: 2.09 nM
Translocator protein [2]
  IC50: 2.1 nM

## CN(Cc1ccccc1)C(=O)c1nc2ccccc2c2c1OCCc1ccccc1-2
Translocator protein [1]
  IC50: 10 nM
Translocator protein [2]
  IC50: 10 nM

## O=C1c2nc3ccccc3c(-c3ccccc3)c2CCCN1Cc1ccccc1
Translocator protein [1]
  IC50: 170 nM
Translocator protein [2]
  IC50: 170 nM

## CCC(C)N(C)C(=O)c1nc(-c2ccccc2)c2ccccc2c1C (stereo not given)
Translocator protein [1]
  IC50: 11.2 nM
Translocator protein [2]
  IC50: 11 nM

## CCC(C)N1Cc2c(nc3ccccc3c2-c2ccccc2)C1=O (stereo not given)
[3]
  Log IC50: inactive
Translocator protein [2]
  IC50: > 10000 nM

## CCC(C)N1Cc2c(nc3ccccc3c2-c2ccccc2F)C1=O (stereo not given)
Translocator protein [2]
  IC50: > 10000 nM

## CCC(C)NC(=O)c1nc2ccccc2c(-c2ccccc2F)c1C (stereo not given)
Translocator protein [1]
  IC50: 12.9 nM
Translocator protein [2]
  IC50: 13 nM

## CCCCC1c2c(nc3ccccc3c2-c2ccccc2)C(=O)N1Cc1ccccc1 (stereo not given)
Translocator protein [1]
  IC50: 813 nM
Translocator protein [2]
  IC50: 810 nM

## O=C1c2nc(-c3ccccc3)c3ccccc3c2C=CCN1Cc1ccccc1
Translocator protein [1]
  IC50: 45.7 nM
Translocator protein [2]
  IC50: 45 nM

## O=C1c2nc(-c3ccccc3)c3ccccc3c2CN1Cc1ccccc1
Translocator protein [1]
  IC50: 479 nM
Translocator protein [2]
  IC50: 480 nM

## CCC(C)N(C)C(=O)c1nc2ccccc2c(-c2ccccc2F)c1C (stereo not given)
Translocator protein [1]
  IC50: 2.88 nM
Translocator protein [2]
  IC50: 2.9 nM

## Cc1c(C(=O)NCc2ccc(Cl)cc2)nc2ccccc2c1-c1ccccc1
Translocator protein [1]
  IC50: 1700 nM
Translocator protein [2]
  IC50: 1700 nM

## O=C1c2nc3ccccc3c(-c3ccccc3)c2CN1Cc1ccccc1
Translocator protein [2]
  IC50: > 10000 nM

## CCC(C)N1Cc2c(nc(-c3ccccc3)c3ccccc23)C1=O (stereo not given)
Translocator protein [1]
  IC50: 617 nM
Translocator protein [2]
  IC50: 620 nM

## Cc1c(C(=O)NCc2ccc(Cl)cc2)nc2ccccc2c1-c1ccccc1F
Translocator protein [1]
  IC50: 269 nM
Translocator protein [2]
  IC50: 270 nM

## CCC(C)NC(=O)c1nc2ccccc2c(-c2ccccc2)c1C (stereo not given)
Translocator protein [1]
  IC50: 229 nM
Translocator protein [2]
  IC50: 230 nM

## CCC(C)N1CC=Cc2c(nc(-c3ccccc3)c3ccccc23)C1=O (stereo not given)
Translocator protein [1]
  IC50: 490 nM
Translocator protein [2]
  IC50: 490 nM
